Measurements: ChEMBL document CHEMBL3399918, “In vitro radical scavenging and cytotoxic activities of novel hybrid selenocarbamates” (Bioorg Med Chem, 2015)

Legend:
[1] = Cytotoxicity against human HTB-54 cells after 72 hrs by MTT assay; format: functional; details: HTB-54, 72 h; for CC50: read-out: LC50 (the source's name)
Procedure, shortened: (§1)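 CCRF-CEM, HT-29, PC-3 and HTB-54 cells grown in RPMI 1640 with 10% foetal calf serum, 2 mM L-glutamine, penicillin/streptomycin, 10 mM HEPES (pH 7.4). Five concentrations, 0.01–100 μM, 72 h at 37 °C, 5% CO2; MTT read-out. GI50, TGI and LC50 versus untreated controls; at least 3 independent experiments in quadruplicate.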

HT-29 = experiment: Cytotoxicity against human HT-29 cells after 72 hrs by MTT assay; format: functional; details: HT-29, 72 h; procedure, shortened: as §1
[2] = Cytotoxicity against human BEAS2B cells after 72 hrs by MTT assay; format: cell-based, BEAS-2B; details: for GI50 at 72 h: BEAS2B cells; for LC50 / TGI: beas-2b, 72 h
Procedure, shortened: (§2)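 Non-malignant lines: 184B5 (normal breast) in Hams F-12/DMEM (50:50) with published supplements; BEAS-2B (bronchial epithelium) in Hams F-12/DMEM (50:50) with 10% foetal calf serum, 2 mM L-glutamine, penicillin/streptomycin. Compounds at five concentrations, 0.01–100 μM, 72 h, 37 °C, 5% CO2; MTT read-out. GI50, TGI, LC50 relative to untreated controls; ≥3 independent experiments in quadruplicate.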

[3] = Cytotoxicity against human PC3 cells after 72 hrs by MTT assay; format: functional; details: PC-3, 72 h; procedure, shortened: as §1
CCRF-CEM = experiment: Cytotoxicity against human CCRF-CEM cells after 72 hrs by MTT assay; format: functional; procedure, shortened: as §1
[4] = Cytotoxicity against human 184B5 cells after 72 hrs by MTT assay; format: cell-based; details: for GI50 at 72 h: 184B5 cells; for LC50 / TGI: 184b5, 72 h; procedure, shortened: as §2
[5] = Antioxidant activity assessed as DPPH radical scavenging activity at 0.5 mg/ml after 180 mins; format: physicochemical; details: 3 h
Procedure, shortened: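 Compounds in absolute ethanol, serially diluted from 1 mg/mL, mixed 1:1 with […] in ethanol. Final range 0.016–0.5 mg/mL, 6 concentrations. Incubated at 37 °C in the dark, with decolourisation followed at 517 nm at several time intervals. % scavenged = (A vehicle control − A sample)/A control × 100. Quadruplicate; mean ± SD.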

MCF7 = experiment: Cytotoxicity against human MCF7 cells after 72 hrs by MTT assay; format: functional; details: MCF7, 72 h; for CC50: read-out: LC50 (the source's name)
Procedure, shortened: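 MCF-7 cells grown in EMEM with 10% foetal calf serum, 2 mM L-glutamine, 100 units/mL penicillin, 100 µg/mL streptomycin. Exposed to five concentrations between 0.01 and 100 μM for 72 h, 37 °C, humidified 5% CO2; MTT read-out. GI50, TGI, LC50 relative to untreated controls; ≥3 independent experiments in quadruplicate.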

[6] = Antioxidant activity assessed as ABTS radical scavenging activity by measuring Trolox equivalent antioxidant capacity after 6 mins; format: physicochemical; details: 0.1 h
Procedure, shortened: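 ABTS dissolved in deionized water at 1 mg/mL, oxidised to radical cation with potassium persulfate (2.45 mM final), kept overnight at room temperature in dark, then diluted with 50% ethanol to A741 = 0.700 ± 0.02. Compound (1 mg/mL ethanol stock) added 1:10 (0.1 mg/mL); A741 decrease read after 6 min against 50% ethanol blank. Trolox positive control; quadruplicate; TEAC from calibration curve.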

| SMILES | GI50 [1] [µM] | TGI [1] [µM] | CC50 [1] [µM] | GI50 (HT-29) [µM] | LC50 (HT-29) [µM] | TGI (HT-29) [µM] | GI50 at 72 h [2] [µM] | LC50 [2] [µM] | TGI [2] [µM] | GI50 [3] [µM] | LC50 (concentration causing 50% net cell kill) [3] [µM] | TGI [3] [µM] | GI50 (CCRF-CEM) [µM] | LC50 (CCRF-CEM) [µM] | TGI (CCRF-CEM) [µM] | GI50 at 72 h [4] [µM] | LC50 [4] [µM] | TGI [4] [µM] | GI50 (MCF7) [µM] | TGI (MCF7) [µM] | further results |
| --- | --- | --- | --- | --- | --- | --- | --- | --- | --- | --- | --- | --- | --- | --- | --- | --- | --- | --- | --- | --- | --- |
| O=C(Nc1ccc([Se][Se]c2ccc(NC(=O)OCc3ccccc3)cc2)cc1)OCc1ccccc1 | 23.8 | 50.9 | 78 | 1.8 | 69 | 35.4 | 0.01 | 58.5 | 17.3 | 0.1 | 70.4 | 33.5 | 6.4 | 67.9 | 34.6 | 0.1 | 36.2 | 5.8 | 5.2 | 38.6 | inhibition (INH) [5]: 7.4%; CC50 (MCF7): 74.5 µM |
| O=C(Nc1ccc([Se][Se]c2ccc(NC(=O)Oc3ccccc3)cc2)cc1)Oc1ccccc1 | 22.7 | 56.2 | 89.8 | 13 | 70.2 | 41.6 | 1.4 | 50.7 | 8.6 | 5.3 | 62.9 | 27.2 | 22.4 | 73.7 | 48.1 | 4.5 | 48.9 | 9 | 8 | 36.7 | inhibition (INH) [5]: 66.9%; CC50 (MCF7): 69 µM |
| N#C[Se]c1ccc(NC(=O)OCc2ccc([N+](=O)[O-])cc2)cc1 | 22.9 | 47.6 | 72.4 | 22.4 | 71.9 | 47.1 | 7.7 | 65.8 | 32.8 | 9 | 67.6 | 36.5 | 9.3 | 68.8 | 38.3 | 6 | 58.5 | 18 | 11.8 | 40.7 | Activity [6]: 9.66 µg/µL; CC50 (MCF7): 69.5 µM |
| Cc1ccc(OC(=O)Nc2ccc([Se][Se]c3ccc(NC(=O)Oc4ccc(C)cc4)cc3)cc2)cc1 | 24.9 | 57 | 89.1 | 7.9 | 70.9 | 39.4 | 0.7 | 61.8 | 19.2 | 4.4 | 64.8 | 28.2 | 21.4 | 75.6 | 48.5 | 3.5 | 37.2 | 7.6 | 6.9 | 37.7 | inhibition (INH) [5]: > 50%; CC50 (MCF7): 74 µM |
| O=C(Nc1ccc([Se][Se]c2ccc(NC(=O)OCC3=Cc4ccccc4S3(=O)=O)cc2)cc1)OCC1=Cc2ccccc2S1(=O)=O | 4.4 | 6.3 | 8.2 | 3 | 7.8 | 5.4 | 3.5 | 7.9 | 5.7 | 3.8 | 7.9 | 5.8 | 2.3 | 7.5 | 4.9 | 2.6 | 7.5 | 5 | 3.2 | 5.7 | Activity [6]: 5.78 µg/µL; CC50 (MCF7): 8.2 µM |
| COc1ccc(OC(=O)Nc2ccc([Se]C#N)cc2)cc1 | 23.7 | 48.5 | 73.3 | 13.6 | 69.6 | 41.5 | 25.2 | 71.6 | 48.4 | 7.5 | 71.6 | 44.6 | 13 | 70 | 41.5 | 4.5 | 59.6 | 19.2 | 22.4 | 48.2 | Activity [6]: 2.58 µg/µL; CC50 (MCF7): 74.1 µM |
| CCCCCCOC(=O)Nc1ccc([Se][Se]c2ccc(NC(=O)OCCCCCC)cc2)cc1 | 31 | 54.3 | 77.2 | 11 | 74.2 | 42.6 | 0.01 | 51.8 | 6.9 | 0.6 | 66.7 | 25.7 | 6.2 | 67.3 | 34.4 | 4.6 | 53.4 | 9.8 | 15.8 | 52.9 | inhibition (INH) [5]: < 16%; CC50 (MCF7): 89.9 µM |
| CCCOC(=O)Nc1ccc([Se]C#N)cc1 | 28.9 | 51.9 | 74.9 | 28.4 | 75.4 | 51.9 | 19.2 | 73.5 | 46.3 | 21.1 | 73.8 | 47.4 | 9.3 | 68.8 | 38.4 | 3.7 | 50.9 | 9.1 | 8 | 34.4 | Activity [6]: 6.27 µg/µL; CC50 (MCF7): 67.5 µM |
| CCCCCCOC(=O)Nc1ccc([Se]C#N)cc1 | 23.6 | 48.5 | 73 | 10.7 | 69.9 | 40.3 | 2.8 | 68 | 35.9 | 17.3 | 72 | 44.6 | 19.7 | 72.7 | 46.2 | 4.6 | 60.1 | 20 | 6.6 | 30.5 | inhibition (INH) [5]: > 25%; CC50 (MCF7): 63.9 µM |
| N#C[Se]c1ccc(NC(=O)OCC2=Cc3ccccc3S2(=O)=O)cc1 | 6.8 | 26.9 | 62.7 | 26.1 | 74.3 | 50.2 | 7.7 | 64.3 | 29 | 6.3 | 59.8 | 21.3 | 3.3 | 8.9 | 6.1 | 5.3 | 59.7 | 19.2 | 8.3 | 34.9 | Activity [6]: 1.92 µg/µL; CC50 (MCF7): 66.1 µM |
| O=C(Nc1ccc([Se][Se]c2ccc(NC(=O)OCC3c4ccccc4-c4ccccc43)cc2)cc1)OCC1c2ccccc2-c2ccccc21 | 36.8 | 60.5 | 84.3 | 17.8 | 80.3 | 49 | 7.1 | 64.1 | 27.9 | 9.2 | 70.3 | 38.8 | 14.9 | 71.4 | 43.2 | 6.5 | 59.4 | 19.7 | 22.6 | 52.9 | Activity [6]: 0.93 µg/µL; CC50 (MCF7): 83.3 µM |
